Experimental data from ChEMBL document CHEMBL1141365, “A novel series of highly selective inhibitors of MMP-3” (Bioorg Med Chem Lett, 2007).
Converted amounts (≈) assume the structure as drawn.

What was measured:
Stromelysin-1 = Stromelysin-1 (Homo sapiens, UniProt P08254); assay: Inhibition of MMP3
Outline: (§1)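 Catalytic-domain enzyme; 1 µM stock activated with APMA (1 mM, 1 h at 37 °C for MMP-2; 2 mM, 3 h at 37 °C for MMP-3), then diluted to 10 nM in Tris–HCl buffer. Assay used 0.1 nM enzyme and 5 µM fluorogenic substrate Mca-Arg-Pro-Lys-Tyr-Ala-Nva-Trp-Met-Lys(Dnp)-NH2. Inhibitor (≤1% DMSO) preincubated with enzyme 15 min at 37 °C. After substrate, 1 h at 37 °C; fluorescence read at ex 328/em 393 nm. IC50 taken from concentration–response curves as the geometric mean of ≥3 experiments.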

[1] = target: Matrix metalloproteinase-9 (Homo sapiens, UniProt P14780); assay: Inhibition of MMP9
[2] = target: Matrix metalloproteinase-14 (Homo sapiens, UniProt P50281); assay: Inhibition of MMP14
[3] = target: 72 kDa type IV collagenase (Homo sapiens, UniProt P08253); assay: Inhibition of MMP2; outline: as §1
[4] = Aqueous solubility of the compound; assay type: physicochemical
Outline: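 Solubility in aqueous media determined across pH 1, 5, 7, 9 and 11.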

Interstitial collagenase = target: T1, Interstitial collagenase (Homo sapiens, UniProt P03956); assay: Inhibition of MMP1
T1 sequence (P03956 whole entry): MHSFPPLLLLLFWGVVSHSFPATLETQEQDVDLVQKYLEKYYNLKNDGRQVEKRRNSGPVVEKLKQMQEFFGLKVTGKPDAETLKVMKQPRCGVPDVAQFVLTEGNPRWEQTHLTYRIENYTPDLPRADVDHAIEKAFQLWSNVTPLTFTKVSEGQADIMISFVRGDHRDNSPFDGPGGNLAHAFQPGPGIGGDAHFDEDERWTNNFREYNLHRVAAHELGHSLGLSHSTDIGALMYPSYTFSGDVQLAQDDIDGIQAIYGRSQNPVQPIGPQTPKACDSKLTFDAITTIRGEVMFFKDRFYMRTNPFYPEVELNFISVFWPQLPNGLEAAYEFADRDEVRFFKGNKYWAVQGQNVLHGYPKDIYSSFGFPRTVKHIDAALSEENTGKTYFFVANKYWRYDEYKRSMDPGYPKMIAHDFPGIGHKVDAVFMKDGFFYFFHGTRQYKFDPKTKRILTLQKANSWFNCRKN

[5] = Selectivity for MMP3 over MMP2
Collagenase 3 = Collagenase 3 (Homo sapiens, UniProt P45452); assay: Inhibition of MMP13

Chain of Stromelysin-1 (P08254 whole entry): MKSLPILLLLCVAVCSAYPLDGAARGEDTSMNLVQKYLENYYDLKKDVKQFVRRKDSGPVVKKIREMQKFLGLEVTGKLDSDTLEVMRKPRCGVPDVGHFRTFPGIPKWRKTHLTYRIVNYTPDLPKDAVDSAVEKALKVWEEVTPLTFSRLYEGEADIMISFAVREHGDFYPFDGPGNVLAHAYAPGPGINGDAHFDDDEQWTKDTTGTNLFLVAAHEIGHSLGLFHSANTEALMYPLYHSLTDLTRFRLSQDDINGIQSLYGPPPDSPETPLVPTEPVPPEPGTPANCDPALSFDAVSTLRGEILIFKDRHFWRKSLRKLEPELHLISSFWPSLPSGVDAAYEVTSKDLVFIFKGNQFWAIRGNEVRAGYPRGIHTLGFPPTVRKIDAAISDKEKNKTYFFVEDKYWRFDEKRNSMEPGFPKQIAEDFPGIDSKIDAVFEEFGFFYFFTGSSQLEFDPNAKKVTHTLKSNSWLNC
Chain of Matrix metalloproteinase-9 (P14780 whole entry): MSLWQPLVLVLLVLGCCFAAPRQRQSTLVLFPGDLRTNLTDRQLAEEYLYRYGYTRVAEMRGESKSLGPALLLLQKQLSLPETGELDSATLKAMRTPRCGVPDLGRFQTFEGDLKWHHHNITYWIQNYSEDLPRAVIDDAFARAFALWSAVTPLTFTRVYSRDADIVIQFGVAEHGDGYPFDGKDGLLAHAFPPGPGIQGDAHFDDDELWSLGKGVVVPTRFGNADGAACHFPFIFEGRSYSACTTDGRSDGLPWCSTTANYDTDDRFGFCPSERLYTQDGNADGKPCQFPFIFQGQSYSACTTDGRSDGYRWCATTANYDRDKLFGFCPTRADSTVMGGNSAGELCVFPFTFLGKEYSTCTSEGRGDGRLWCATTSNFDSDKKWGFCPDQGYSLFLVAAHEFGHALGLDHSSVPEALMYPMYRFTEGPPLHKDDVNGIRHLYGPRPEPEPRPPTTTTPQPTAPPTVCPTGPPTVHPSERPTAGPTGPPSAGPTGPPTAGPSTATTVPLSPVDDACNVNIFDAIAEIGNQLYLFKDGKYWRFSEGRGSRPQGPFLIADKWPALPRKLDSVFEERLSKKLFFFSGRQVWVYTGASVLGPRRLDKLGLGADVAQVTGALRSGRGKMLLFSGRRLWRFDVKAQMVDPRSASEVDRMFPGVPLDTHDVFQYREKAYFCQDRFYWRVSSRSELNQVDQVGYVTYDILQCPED
Chain of 72 kDa type IV collagenase (P08253 whole entry): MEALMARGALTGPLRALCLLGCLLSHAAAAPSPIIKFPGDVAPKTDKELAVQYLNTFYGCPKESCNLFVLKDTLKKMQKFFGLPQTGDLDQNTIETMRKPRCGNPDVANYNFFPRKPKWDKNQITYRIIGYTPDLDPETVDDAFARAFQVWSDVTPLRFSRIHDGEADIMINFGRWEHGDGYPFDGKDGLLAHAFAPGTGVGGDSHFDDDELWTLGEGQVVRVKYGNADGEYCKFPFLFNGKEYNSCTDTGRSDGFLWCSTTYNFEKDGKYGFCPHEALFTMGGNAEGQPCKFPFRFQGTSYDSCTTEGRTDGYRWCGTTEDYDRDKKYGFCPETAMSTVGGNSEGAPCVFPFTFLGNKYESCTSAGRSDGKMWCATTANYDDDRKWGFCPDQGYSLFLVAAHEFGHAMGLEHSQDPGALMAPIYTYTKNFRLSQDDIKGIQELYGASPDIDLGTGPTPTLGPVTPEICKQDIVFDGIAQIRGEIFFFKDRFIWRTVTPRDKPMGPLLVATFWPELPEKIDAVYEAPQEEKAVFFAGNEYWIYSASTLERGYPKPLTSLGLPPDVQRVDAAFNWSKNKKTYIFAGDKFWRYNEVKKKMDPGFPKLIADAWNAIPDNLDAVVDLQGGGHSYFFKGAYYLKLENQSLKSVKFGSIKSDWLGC

Compound | IC50 (Stromelysin-1) [nM] | IC50 [3] [nM] | other results
CCc1cccc(-c2ccc(C3=CCN(S(=O)(=O)CC(=O)NO)CC3)cc2C)c1 | 31 | 1210 | –
COCc1cccc(-c2ccc(C3=CCN(S(=O)(=O)CC(=O)NO)CC3)cc2C)c1 | 3 | 196 | –
CCOc1cccc(-c2ccc(C3=CCN(S(=O)(=O)CC(=O)NO)CC3)cc2C)c1 | 4 | 998 | solubility [4]: < 1 µg/mL
O=C(CS(=O)(=O)N1CCC(c2ccc(Oc3ccccc3)cc2)CC1)NO | 205 | – | Selectivity ratio [5]: < 2
O=C(CS(=O)(=O)N1CC=C(c2ccc(-c3ccccc3)c(C(F)(F)F)c2)CC1)NO | 960 | 3080 | –
COCCOc1cccc(-c2ccc(C3CCN(S(=O)(=O)C(C)(C)C(=O)NO)CC3)cc2C)c1 | 3 | 853 | –
CCOc1cccc(-c2ccc(C3CCN(S(=O)(=O)C(C)(C)C(=O)NO)CC3)cc2C)c1 | 2 | 457 | –
COc1cccc(-c2ccc(C3=CCN(S(=O)(=O)CC(=O)NO)CC3)cc2C)c1 | 5 | 222 | –
Cc1cc(C2CCN(S(=O)(=O)C(C)(C)C(=O)NO)CC2)ccc1-c1cccc(OCCN(C)C)c1 | 1 | 534 | –
CN(CCc1ccc(-c2ccccc2)cc1)S(=O)(=O)CC(=O)NO | 164 | – | Selectivity ratio [5]: < 2
Cc1cccc(-c2ccc(C3=CCN(S(=O)(=O)CC(=O)NO)CC3)cc2C)c1 | 4 | 776 | –
Cc1cc(C2=CCN(S(=O)(=O)CC(=O)NO)CC2)ccc1-c1ccccc1 | – | 320 | –
O=C(CS(=O)(=O)N1CC(c2ccc(-c3ccccc3)cc2)C1)NO | 161 | – | Selectivity ratio [5]: < 2
CN(Cc1ccc(-c2ccccc2)cc1)S(=O)(=O)CC(=O)NO | 378 | – | Selectivity ratio [5]: < 2
O=C(CS(=O)(=O)N1CCC(c2ccc(-c3ccccc3)cc2)CC1)NO | – | – | Selectivity ratio [5]: < 2
Cc1cc(C2CCN(S(=O)(=O)C(C)(C)C(=O)NO)CC2)ccc1-c1cccc(OCCO)c1 | 1 | 262 | IC50 [1]: 406 nM; IC50 [2]: 1710 nM; solubility [4]: 1 µg/mL (≈ 2.1 µM); IC50 (Interstitial collagenase): 3230 nM

The next lines start with results.

IC50 (Stromelysin-1) [nM] | IC50 [3] [nM] | Compound | other results
1 | 529 | Cc1cc(C2CCN(S(=O)(=O)C(C)(C)C(=O)NO)CC2)ccc1-c1cccc(OCCO)n1 | IC50 [1]: 2420 nM; IC50 [2]: 20100 nM; solubility [4]: 1 µg/mL (≈ 2.09 µM); IC50 (Interstitial collagenase): 14000 nM
174 | – | CN(CCCc1ccc(-c2ccccc2)cc1)S(=O)(=O)CC(=O)NO | Selectivity ratio [5]: < 2
23 | – | COC[C@@H](NC(=O)[C@@H](NC(=O)[C@H](CCCc1ccc(-c2ccccc2)c(C)c1)CC(=O)O)C(C)(C)C)c1ccccc1 | IC50 [1]: 30400 nM; IC50 [2]: 66900 nM; IC50 (Interstitial collagenase): > 100000 nM; IC50 (Collagenase 3): 2300 nM
420 | 4380 | CCc1cc(C2=CCN(S(=O)(=O)CC(=O)NO)CC2)ccc1-c1ccccc1 | –
6 | 9 | O=C(CS(=O)(=O)N1CC=C(c2ccc(-c3ccccc3)cc2)CC1)NO | Selectivity ratio [5]: < 2
0.4 | 188 | Cc1cc(C2CCN(S(=O)(=O)C(C)(C)C(=O)NO)CC2)ccc1-c1cccc(OCCN)c1 | –
51 | 173 | Cc1cc(C2=CCN(S(=O)(=O)CC(=O)NO)CC2)ccc1-c1cccc(OC(F)(F)F)c1 | –
84 | – | O=C(CS(=O)(=O)N1CC(Oc2ccc(-c3ccccc3)cc2)C1)NO | Selectivity ratio [5]: < 2
3 | 17 | O=C(CS(=O)(=O)N1CC=C(c2ccc(-c3ccccc3)c(F)c2)CC1)NO | –
0.3 | 196 | CNCCOc1cccc(-c2ccc(C3CCN(S(=O)(=O)C(C)(C)C(=O)NO)CC3)cc2C)c1 | –
55 | 620 | O=C(CS(=O)(=O)N1CC=C(c2ccc(-c3ccccc3)c(Cl)c2)CC1)NO | –
